Assay results taken from ChEMBL document CHEMBL4382247, “A novel series of napabucasin derivatives as orally active inhibitors of signal transducer and activator of transcription 3 (STAT3)” (Eur J Med Chem, 2019).
Converted amounts (≈) assume the structure as drawn.

Legend:
U-251 = assay: Antiproliferative activity against human U251 cells after 72 hrs by MTT assay; assay type: functional, cell-based; conditions: U-251, 72 h
Outline: (§1)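 Cells seeded at 5 × 10^3 per well and cultured 24 h before compound addition at varied concentrations, then grown a further 72 h; 0.5% DMSO as solvent control. MTT (5mg/ml solution) added for 4 h, formazan dissolved in DMSO, absorbance read at 570nm. Each treatment in triplicate; Mean ± SD.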

HepG2 = assay: Antiproliferative activity against human HepG2 cells after 72 hrs by MTT assay; assay type: functional, cell-based; conditions: HepG2, 72 h; outline: as §1
HT-29 = assay: Antiproliferative activity against human HT-29 cells after 72 hrs by MTT assay; assay type: functional, cell-based; conditions: HT-29, 72 h; outline: as §1
CT26 = assay: Antiproliferative activity against mouse CT26 cells after 72 hrs by MTT assay; assay type: functional, cell-based; conditions: CT26, 72 h; outline: as §1
PC-3 = assay: Antiproliferative activity against human PC3 cells after 72 hrs by MTT assay; assay type: functional, cell-based; conditions: PC-3, 72 h; outline: as §1
[1] = Aqueous solubility of the compound in water at 2 mg after 24 hrs by HPLC analysis; assay type: physicochemical
Outline: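 Aqueous solubility measured by HPLC against calibration standards at 15–125 µg/mL. Values are the mean of at least three determinations ± SD.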

`O=C(/C=C/c1ccccc1)c1cc2c(o1)C(=O)c1ccccc1C2=O` gave an IC50 (U-251) of over 10 µM, an IC50 (HepG2) of over 10 µM and an IC50 (HT-29) of over 10 µM. It also gave an IC50 (CT26) of over 10 µM and an IC50 (PC-3) of over 10 µM.

Work on `CN1CCN(C(=O)c2cc3c(o2)C(=O)c2ccccc2C3=O)CC1` yielded an IC50 (U-251) of 1.37 µM, an IC50 (HepG2) of 5.27 µM and an IC50 (HT-29) of 0.39 µM. The IC50 (CT26) was 0.26 µM, the IC50 (PC-3) was 4.58 µM and the solubility at 24 h [1] was 337 µM (≈ 109 µg/mL).

In the case of `O=C(/C=C/c1cccs1)c1cc2c(o1)C(=O)c1ccccc1C2=O`, the IC50 (U-251) is reported as 2.2 µM, the IC50 (HepG2) is reported as over 10 µM and the IC50 (HT-29) is reported as 1.52 µM. The IC50 (CT26) was over 10 µM and the IC50 (PC-3) was over 10 µM.

Work on `O=C1c2ccccc2C(=O)c2oc(C(=O)N3CCCCC3)cc21` yielded an IC50 (U-251) of 2.16 µM, an IC50 (HepG2) of over 10 µM and an IC50 (HT-29) of 1.57 µM. The IC50 (CT26) was 0.95 µM and the IC50 (PC-3) was over 10 µM.

Work on `O=C(NCCN1CCOCC1)c1cc2c(o1)C(=O)c1ccccc1C2=O` yielded an IC50 (U-251) of 1.63 µM, an IC50 (HepG2) of over 10 µM and an IC50 (HT-29) of 0.37 µM. It also gave an IC50 (CT26) of 0.05 µM, an IC50 (PC-3) of 7.19 µM and a solubility at 24 h [1] of under 70.6 µM.

Compound `O=C(/C=C/c1ccc(-c2ccccc2)cc1)c1cc2c(o1)C(=O)c1ccccc1C2=O` has an IC50 (U-251) of over 10 µM, an IC50 (HepG2) of over 10 µM and an IC50 (HT-29) of over 10 µM. The IC50 (CT26) was over 10 µM and the IC50 (PC-3) was over 10 µM.

`COc1ccc(C2CCN(C(=O)c3cc4c(o3)C(=O)c3ccccc3C4=O)CC2)cc1` showed an IC50 (U-251) of over 10 µM, an IC50 (HepG2) of over 10 µM and an IC50 (HT-29) of over 10 µM. It also gave an IC50 (PC-3) of 9.64 µM.

For `CC1(C)CCC(NC(=O)c2cc3c(o2)C(=O)c2ccccc2C3=O)CC1`, the IC50 (U-251) was 2.65 µM, the IC50 (HepG2) was 11.2 µM and the IC50 (HT-29) was over 10 µM. For the same compound, the IC50 (PC-3) was over 10 µM.

For `O=C1c2ccccc2C(=O)c2oc(C(=O)N3CCC(c4cccc(Cl)c4)CC3)cc21`, the IC50 (U-251) was over 10 µM, the IC50 (HepG2) was over 10 µM and the IC50 (HT-29) was over 10 µM. For the same compound, the IC50 (PC-3) was over 10 µM.

In the case of `COc1ccc(CCNC(=O)c2cc3c(o2)C(=O)c2ccccc2C3=O)cc1`, the IC50 (U-251) is reported as 6.32 µM, the IC50 (HepG2) is reported as over 10 µM and the IC50 (HT-29) is reported as over 10 µM. It also gave an IC50 (PC-3) of over 10 µM.

In the case of `O=C(NC12CC3CC(CC(C3)C1)C2)c1cc2c(o1)C(=O)c1ccccc1C2=O`, the IC50 (U-251) is reported as over 10 µM, the IC50 (HepG2) is reported as over 10 µM and the IC50 (HT-29) is reported as over 10 µM. It also gave an IC50 (PC-3) of over 10 µM.

Work on `O=C(NCCc1ccc(Cl)cc1)c1cc2c(o1)C(=O)c1ccccc1C2=O` yielded an IC50 (U-251) of 3.36 µM, an IC50 (HepG2) of over 10 µM and an IC50 (HT-29) of over 10 µM. For the same compound, the IC50 (PC-3) was over 10 µM.

For `CCN1CCN(C(=O)c2cc3c(o2)C(=O)c2ccccc2C3=O)CC1`, the IC50 (U-251) was 0.87 µM, the IC50 (HepG2) was over 10 µM and the IC50 (HT-29) was 0.21 µM. The IC50 (CT26) was 0.59 µM, the IC50 (PC-3) was 2.06 µM and the solubility at 24 h [1] was 241 µM (≈ 81.5 µg/mL).

`O=C(NCCc1ccccc1)c1cc2c(o1)C(=O)c1ccccc1C2=O` showed an IC50 (U-251) of over 10 µM, an IC50 (HepG2) of over 10 µM and an IC50 (HT-29) of over 10 µM. The IC50 (PC-3) was over 10 µM.

Work on `O=C(NCCN1CCCC1)c1cc2c(o1)C(=O)c1ccccc1C2=O` yielded an IC50 (U-251) of 0.9 µM, an IC50 (HepG2) of 1.75 µM and an IC50 (HT-29) of 0.3 µM. For the same compound, the IC50 (CT26) was 0.2 µM and the IC50 (PC-3) was 4.45 µM.

`O=C(NC1CCCCC1)c1cc2c(o1)C(=O)c1ccccc1C2=O` showed an IC50 (U-251) of 3.02 µM, an IC50 (HepG2) of over 10 µM and an IC50 (HT-29) of over 10 µM. The IC50 (PC-3) was over 10 µM.

For `O=C1c2ccccc2C(=O)c2oc(C(=O)N3CCSCC3)cc21`, the IC50 (U-251) was 3.1 µM, the IC50 (HepG2) was 9.63 µM and the IC50 (HT-29) was 1.65 µM. For the same compound, the IC50 (CT26) was 1.35 µM, the IC50 (PC-3) was 5.83 µM and the solubility at 24 h [1] was under 76.5 µM.

For `O=C1c2ccccc2C(=O)c2oc(C(=O)N3CCC(c4ccc(F)cc4)CC3)cc21`, the IC50 (U-251) was over 10 µM, the IC50 (HepG2) was over 10 µM and the IC50 (HT-29) was over 10 µM. For the same compound, the IC50 (PC-3) was over 10 µM.

Work on `COC(=O)CC1CCN(C(=O)c2cc3c(o2)C(=O)c2ccccc2C3=O)CC1` yielded an IC50 (U-251) of 5.92 µM, an IC50 (HepG2) of 9.66 µM and an IC50 (HT-29) of over 10 µM. It also gave an IC50 (PC-3) of over 10 µM.

With `Cn1cccc1/C=C/C(=O)c1cc2c(o1)C(=O)c1ccccc1C2=O` the IC50 (U-251) was 1.5 µM, the IC50 (HepG2) was over 10 µM and the IC50 (HT-29) was 0.87 µM. For the same compound, the IC50 (CT26) was 2.48 µM and the IC50 (PC-3) was over 10 µM.

`O=C1CCN(C(=O)c2cc3c(o2)C(=O)c2ccccc2C3=O)CC1` showed an IC50 (U-251) of 0.58 µM, an IC50 (HepG2) of 2.5 µM and an IC50 (HT-29) of 1.13 µM. For the same compound, the IC50 (CT26) was 0.61 µM, the IC50 (PC-3) was over 10 µM and the solubility at 24 h [1] was 118 µM (≈ 38.1 µg/mL).

For `O=C1c2ccccc2C(=O)c2oc(C(=O)N3CCN(c4cccc(C(F)(F)F)c4)CC3)cc21`, the IC50 (U-251) was over 10 µM, the IC50 (HepG2) was over 10 µM and the IC50 (HT-29) was over 10 µM. It also gave an IC50 (PC-3) of over 10 µM.

In the case of `CC(=O)c1cc2c(o1)C(=O)c1ccccc1C2=O` [NAPABUCASIN], the IC50 (U-251) is reported as 2.6 µM, the IC50 (HepG2) is reported as 6.6 µM and the IC50 (HT-29) is reported as 1.6 µM. It also gave an IC50 (CT26) of 2.5 µM, an IC50 (PC-3) of 5.25 µM and a solubility at 24 h [1] of under 62.5 µM.

For `O=C1c2ccccc2C(=O)c2oc(C(=O)N3CCCC3)cc21`, the IC50 (U-251) was 2.18 µM, the IC50 (HepG2) was over 10 µM and the IC50 (HT-29) was 1.08 µM. For the same compound, the IC50 (CT26) was 0.58 µM and the IC50 (PC-3) was 9.65 µM.

Compound `O=C1c2ccccc2C(=O)c2oc(C(=O)N3CCOCC3)cc21` has an IC50 (U-251) of 2.19 µM, an IC50 (HepG2) of 7.3 µM and an IC50 (HT-29) of 0.86 µM. For the same compound, the IC50 (CT26) was 0.57 µM, the IC50 (PC-3) was 6.84 µM and the solubility at 24 h [1] was 162 µM (≈ 50.5 µg/mL).
